Assay results as given in ChEMBL document CHEMBL4376814, “Novel cyclin-dependent kinase 9 (CDK9) inhibitor with suppression of cancer stemness activity against non-small-cell lung cancer” (Eur J Med Chem, 2019).
Activity calls are given as the source filed them. The calls are words filed in the database; no cut-off is given here.

Columns and labels:
[1] = biological target: T1, CDK6/cyclin D3 (Homo sapiens) (UniProt P30281+Q00534); experiment: Inhibition of recombinant full-length human CDK6/cyclinD3 at 1 uM using histone H1 as substrate measured after 40 mins in presence of [gamma33P]ATP by scintillation counting method relative to control; format: protein-complex assay
How it was run: (§1)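 Percent inhibition of kinase activity at a single compound concentration, measured by the outsourced Eurofins KinaseProfiler panel. Values are the mean of two independent experiments.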

A549 [2] = experiment: Antiproliferative activity against human A549 cells assessed as inhibition of cell viability at 1 uM after 72 hrs by CCK-8 assay relative to control; format: functional; details: A549, 72 h
How it was run: (§2)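 Single-concentration viability screen using CCK-8. Cells were seeded at 3000/well and treated for 72 h. A450 read after 1-4 h with reagent. Percent inhibition calculated against untreated control and blank wells as (Ac−As)/(Ac−Ab)×100%.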

[3] = biological target: T2, CDK4/Cyclin D3 (Homo sapiens) (UniProt P11802+P30281); experiment: Inhibition of recombinant full-length human CDK4/cyclinD3 at 500 nM using Rb fragment as substrate measured after 40 mins in presence of [gamma33P]ATP by scintillation counting method relative to control; format: protein-complex assay; how it was run: as §1
NCI-H1299 [4] = experiment: Antiproliferative activity against human H1299 cells assessed as inhibition of cell viability at 1 uM after 72 hrs by CCK-8 assay relative to control; format: functional; details: NCI-H1299, 72 h; how it was run: as §2
[5] = biological target: T3, CDK9/cyclin T1 (Homo sapiens) (UniProt O60563+P50750); experiment: Inhibition of recombinant full-length human CDK9/cyclinT1 at 500 nM using KTFCGTPEYLAPEVRREPRILSEEEQEMFRDFDYIADWC peptide as substrate measured after 40 mins in presence of [gamma33P]ATP by scintillation counting method relative to control; format: protein-complex assay; how it was run: as §1
NCI-H1299 [6] = experiment: Antiproliferative activity against human H1299 cells assessed as inhibition of cell viability at 10 uM after 72 hrs by CCK-8 assay relative to control; format: functional; details: NCI-H1299, 72 h; how it was run: as §2
[7] = biological target: T2, CDK4/Cyclin D3 (Homo sapiens); experiment: Inhibition of recombinant full-length human CDK4/cyclinD3 at 1 uM using Rb fragment as substrate measured after 40 mins in presence of [gamma33P]ATP by scintillation counting method relative to control; format: protein-complex assay; how it was run: as §1
A549 [8] = experiment: Antiproliferative activity against human A549 cells assessed as inhibition of cell viability at 10 uM after 72 hrs by CCK-8 assay relative to control; format: functional; details: A549, 72 h; how it was run: as §2
[9] = biological target: T3, CDK9/cyclin T1 (Homo sapiens); experiment: Inhibition of recombinant full-length human CDK9/cyclinT1 at 1 uM using KTFCGTPEYLAPEVRREPRILSEEEQEMFRDFDYIADWC peptide as substrate measured after 40 mins in presence of [gamma33P]ATP by scintillation counting method relative to control; format: protein-complex assay; how it was run: as §1
[10] = biological target: T1, CDK6/cyclin D3 (Homo sapiens); experiment: Inhibition of recombinant full-length human CDK6/cyclinD3 at 500 nM using histone H1 as substrate measured after 40 mins in presence of [gamma33P]ATP by scintillation counting method relative to control; format: protein-complex assay; how it was run: as §1
CDK9/cyclin T1 = CDK9/cyclin T1 (Homo sapiens, UniProt P50750); experiment: Inhibition of recombinant full-length human CDK9/cyclinT1 using KTFCGTPEYLAPEVRREPRILSEEEQEMFRDFDYIADWC peptide as substrate measured after 40 mins in presence of [gamma33P]ATP by scintillation counting method; format: protein-complex assay
Chain of CDK9/cyclin T1 (O60563 whole entry): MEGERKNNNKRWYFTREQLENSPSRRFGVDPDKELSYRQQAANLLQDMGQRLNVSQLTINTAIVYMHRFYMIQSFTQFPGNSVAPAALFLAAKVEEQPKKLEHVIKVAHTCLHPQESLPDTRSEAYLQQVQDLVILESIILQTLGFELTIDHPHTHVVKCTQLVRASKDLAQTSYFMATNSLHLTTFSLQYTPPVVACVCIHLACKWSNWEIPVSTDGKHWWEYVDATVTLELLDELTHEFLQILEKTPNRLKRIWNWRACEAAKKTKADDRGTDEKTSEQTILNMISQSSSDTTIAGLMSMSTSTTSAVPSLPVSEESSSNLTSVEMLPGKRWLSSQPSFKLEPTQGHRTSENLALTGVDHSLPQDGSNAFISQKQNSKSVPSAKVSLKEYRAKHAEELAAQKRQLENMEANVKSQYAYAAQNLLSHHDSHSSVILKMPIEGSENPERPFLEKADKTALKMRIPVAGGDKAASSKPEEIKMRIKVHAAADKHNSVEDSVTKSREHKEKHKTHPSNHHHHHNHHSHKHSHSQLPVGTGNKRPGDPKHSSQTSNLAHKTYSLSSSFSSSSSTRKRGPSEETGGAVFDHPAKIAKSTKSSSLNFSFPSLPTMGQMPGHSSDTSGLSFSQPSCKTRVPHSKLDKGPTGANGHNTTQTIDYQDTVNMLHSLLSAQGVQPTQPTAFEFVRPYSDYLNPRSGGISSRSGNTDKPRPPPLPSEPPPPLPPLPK
Chain of CDK9/cyclin T1 (P50750 whole entry): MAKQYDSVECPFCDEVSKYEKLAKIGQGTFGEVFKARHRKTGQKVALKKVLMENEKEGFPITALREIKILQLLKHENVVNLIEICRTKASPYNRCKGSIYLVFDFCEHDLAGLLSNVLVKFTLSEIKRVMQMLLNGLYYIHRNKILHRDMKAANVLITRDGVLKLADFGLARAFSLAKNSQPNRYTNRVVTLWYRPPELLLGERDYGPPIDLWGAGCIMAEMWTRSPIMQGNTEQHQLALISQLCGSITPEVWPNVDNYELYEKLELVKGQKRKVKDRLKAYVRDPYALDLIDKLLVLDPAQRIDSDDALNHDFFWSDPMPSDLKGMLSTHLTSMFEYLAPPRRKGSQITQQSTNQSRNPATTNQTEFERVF
How it was run: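 IC50 against CDK9/cyclin T1, determined by the outsourced Eurofins KinaseProfiler service. Values are the mean of two independent experiments.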

inhibition [1] | inhibition [3] [%] | inhibition [5] [%] | inhibition [7] [%] | inhibition [9] [%] | inhibition [10] [%] | IC50 (CDK9/cyclin T1) [nM] | Structure (SMILES) | inhibition at 1 µM (A549 [2]) [%] | inhibition at 1 µM (NCI-H1299 [4]) [%] | inhibition at 10 µM (NCI-H1299 [6]) [%] | inhibition at 10 µM (A549 [8]) [%]
93% | 99 | 99 | 98 | 98 | 70 |  | CN(C)C(=O)c1cc2cnc(Nc3ccc(NC(=O)CCCN=C=S)cc3)nc2n1C1CCCC1 | 56.1 | 39.7 | 78.8 | 102
93% | 100 | 99 | 97 | 97 | 71 |  | CN(C)C(=O)c1cc2cnc(Nc3ccc(NC(=O)CCCCN=C=S)cc3)nc2n1C1CCCC1 | 38.2 | 58.6 | 82.5 | 102
69% | 75 | 76 | 86 | 87 | 51 |  | CN(C)C(=O)c1cc2cnc(Nc3ccc(NC(=O)CCCCCCCN=C=S)c(F)c3)nc2n1C1CCCC1 |  |  |  | 
64% | 91 | 18 | 84 | 73 | 46 |  | CN(C)C(=O)c1cc2cnc(Nc3ccc(C(=O)NCCCCCCCN=C=S)cn3)nc2n1C1CCCC1 |  |  |  | 
81% | 89 | 90 | 93 | 95 | 63 |  | CN(C)C(=O)c1cc2cnc(Nc3ccc(CNC(=O)CCCCCCCN=C=S)cc3)nc2n1C1CCCC1 | 17.8 | 53.8 | 91.7 | 98.9
42% |  | 7 | 37 | 84 |  |  | CN(C)C(=O)c1cc2cnc(Nc3ccc(C(=O)NCCCCCCCN=C=S)cc3O)nc2n1C1CCCC1 |  |  |  | 
47% |  | 5 | 45 | 81 |  |  | CN(C)C(=O)c1cc2cnc(Nc3ccc(C(=O)NCCCCCCN=C=S)cc3O)nc2n1C1CCCC1 |  |  |  | 
92% | 101 | 67 | 98 | 96 | 63 |  | CN(C)C(=O)c1cc2cnc(Nc3ccc(C(=O)NCCCCCCN=C=S)cc3)nc2n1C1CCCC1 | 35.8 | 49.4 | 85 | 100
86% | 99 | 98 | 97 | 99 | 65 |  | CN(C)C(=O)c1cc2cnc(Nc3ccc(NC(=O)CCCCCCN=C=S)cc3)nc2n1C1CCCC1 | 43.3 | 50.9 | 80.9 | 102
inactive |  |  | 14 | 17 |  |  | CN(C)C(=O)c1cc2cnc(NNC(=O)CCCCCCCN=C=S)nc2n1C1CCCC1 |  |  |  | 
1% |  |  | 14 | 11 |  |  | CN(C)C(=O)c1cc2cnc(Nc3ccccc3NC(=O)CCCCCCCN=C=S)nc2n1C1CCCC1 |  |  |  | 
90% | 99 | 99 | 96 | 97 | 64 |  | CN(C)C(=O)c1cc2cnc(Nc3ccc(NC(=O)CCCCCN=C=S)cc3)nc2n1C1CCCC1 | 56.1 | 34.3 | 85 | 100
1% |  | 79 | 63 | 72 |  |  | CN(C)C(=O)c1cc2cnc(Nc3ccc(NC(=O)CCCCCCCN=C=S)cc3C(F)(F)F)nc2n1C1CCCC1 |  |  |  | 

Further lines, the compound ahead of its results:

Structure (SMILES) | inhibition [1] | inhibition [3] [%] | inhibition [5] [%] | inhibition [7] [%] | inhibition [9] [%] | inhibition [10] [%] | IC50 (CDK9/cyclin T1) [nM] | inhibition at 1 µM (A549 [2]) [%] | inhibition at 1 µM (NCI-H1299 [4]) [%] | inhibition at 10 µM (NCI-H1299 [6]) [%] | inhibition at 10 µM (A549 [8]) [%]
CN(C)C(=O)c1cc2cnc(Nc3ccc(S(=O)(=O)NCCCN=C=S)cc3)nc2n1C1CCCC1 | 89% | 85 | 96 | 90 | 97 | 59 |  | 58.9 | 41.3 | 72.8 | 102
CN(C)C(=O)c1cc2cnc(Nc3ccc(C(=O)NCCCCN=C=S)cn3)nc2n1C1CCCC1 | 88% | 91 | 41 | 95 | 85 | 53 |  |  |  |  | 
CN(C)C(=O)c1cc2cnc(Nc3ccc(C(=O)NCCCCN=C=S)cc3O)nc2n1C1CCCC1 | 61% |  | 89 | 55 | 91 |  | 42 | 30.3 | 10.7 | 51.8 | 41.7
CN(C)C(=O)c1cc2cnc(Nc3ccc(C(=O)NCCCN=C=S)cc3)nc2n1C1CCCC1 | 94% | 98 | 100 | 99 | 98 | 69 |  | 32.9 | 65.1 | 91.2 | 102
CN(C)C(=O)c1cc2cnc(Nc3ccc(C(=O)NCCCCCCN=C=S)cn3)nc2n1C1CCCC1 | 82% | 93 | 27 | 95 | 73 | 52 |  |  |  |  | 
CN(C)C(=O)c1cc2cnc(Nc3ccc(N4CCN(C(=O)CCCCCCCN=C=S)CC4)cn3)nc2n1C1CCCC1 | 93% | 91 | 3 | 98 | 58 | 62 |  |  |  |  | 
O=C(CCCCCCCN=C=S)Nc1ccc(Nc2ncc3nnn(C4CCCC4)c3n2)cc1 | 42% |  | 34 | 19 | 78 |  |  |  |  |  | 
CN(C)C(=O)c1cc2cnc(Nc3ccc(C(=O)NCCCCCN=C=S)cn3)nc2n1C1CCCC1 | 87% | 94 | 37 | 94 | 87 | 55 |  |  |  |  | 
CN(C)C(=O)c1cc2cnc(Nc3ccc(C(=O)NCCCCN=C=S)cc3)nc2n1C1CCCC1 | 93% | 99 | 98 | 98 | 99 | 79 |  | 30.2 | 55.2 | 74.2 | 102
CN(C)C(=O)c1cc2cnc(Nc3ccc(C(=O)NCCCN=C=S)cn3)nc2n1C1CCCC1 | 89% | 92 | 40 | 95 | 84 | 54 |  |  |  |  | 
CN(C)C(=O)c1cc2cnc(Nc3ccc(S(=O)(=O)NCCCCCN=C=S)cc3)nc2n1C1CCCC1 | 89% | 85 | 95 | 91 | 98 | 51 |  | 56.6 | 52.1 | 83.4 | 102
CN(C)C(=O)c1cc2cnc(Nc3ccc(C(=O)NCCCCCN=C=S)cc3)nc2n1C1CCCC1 | 94% | 101 | 97 | 97 | 97 | 79 |  | 29.3 | 50.3 | 76.5 | 100
CN(C)C(=O)c1cc2cnc(Nc3ccc(N=C=S)cc3)nc2n1C1CCCC1 | 72% | 89 | 93 | 94 | 96 | 43 |  | 44.4 | 46.9 | 83.7 | 97.9
CN(C)C(=O)c1cc2cnc(Nc3ccc(S(=O)(=O)NCCCCN=C=S)cc3)nc2n1C1CCCC1 | 92% | 91 | 99 | 90 | 98 | 64 |  | 39.4 | 29.9 | 72.7 | 101
